Laboratory results as given in ChEMBL document CHEMBL4321878, “Stereoselective Activity of 1-Propargyl-4-styrylpiperidine-like Analogues That Can Discriminate between Monoamine Oxidase Isoforms A and B” (J Med Chem, 2020).
Calls of active or inactive are those of the source. No cut-off for these calls is given here.

Assays:
[1] = target: T1, Amine oxidase [flavin-containing] A (Homo sapiens, UniProt P21397); conditions: 20 min
T1 sequence (P21397 whole entry): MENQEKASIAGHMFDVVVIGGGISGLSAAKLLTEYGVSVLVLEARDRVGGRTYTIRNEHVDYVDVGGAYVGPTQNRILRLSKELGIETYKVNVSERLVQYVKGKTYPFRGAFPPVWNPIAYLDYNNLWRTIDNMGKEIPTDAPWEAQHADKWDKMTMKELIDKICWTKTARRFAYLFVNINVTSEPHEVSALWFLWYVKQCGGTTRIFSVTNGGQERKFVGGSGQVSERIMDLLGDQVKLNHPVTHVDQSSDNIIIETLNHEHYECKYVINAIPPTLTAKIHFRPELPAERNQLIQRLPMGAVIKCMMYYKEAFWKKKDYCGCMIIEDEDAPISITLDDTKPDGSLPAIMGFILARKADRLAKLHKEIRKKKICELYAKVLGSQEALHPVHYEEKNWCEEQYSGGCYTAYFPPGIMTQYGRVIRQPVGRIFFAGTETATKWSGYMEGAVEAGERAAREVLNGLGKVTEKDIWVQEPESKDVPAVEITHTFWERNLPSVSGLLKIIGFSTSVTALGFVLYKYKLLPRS

[2] = system: SH-SY5Y; test: Cytotoxicity against human SH-SY5Y cells assessed as reduction in cell viability at 5 to 10 uM measured after 24 hrs by MTS assay; type: cell-based
In short: (§1)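 SH-SY5Y human neuroblastoma cells grown in Advanced DMEM with 10% FBS at 37 °C, 5% CO2, and switched to serum-depleted medium before treatment. Compounds (20 mM DMSO stocks) were applied at 5, 10 or 50 μM for 24 h. Viability read by MTS assay.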

[3] = Cytotoxicity against human SH-SY5Y cells assessed as cell viability at 50 uM measured after 24 hrs by MTS assay relative to control; type: cell-based; conditions: read-out: Activity
In short: as §1

[4] = system: SH-SY5Y; test: Neuroprotective activity against 6-OHDA-induced toxicity in human SH-SY5Y cells assessed as LDH release at 5 uM pretreated for 30 mins followed by 6-OHDA challenge and measured after 24 hrs by cytotox-onetm homogeneous membrane integrity assay (reference value: 135%); type: functional
[5] = system: Mus musculus; test: Antianxiety activity in Swiss mouse assessed as increase in open arm entries at 1 mg/kg, ip measured after 30 mins and monitored for 5 mins by elevated plus maze test relative to control; type: functional
[6] = system: Mus musculus; test: Antianxiety activity in Swiss mouse assessed as increase in time spent in open arm entries at 1 mg/kg, ip measured after 30 mins and monitored for 5 mins by elevated plus maze test relative to control; type: functional
[7] = system: Mus musculus; test: Antidepressant-like activity in Swiss mouse assessed as reduction in immobility time at 30 mg/kg, ip administered as single dose for 30 mins prior to testing measured for last 4 mins of 6 mins test by tail suspension test; type: functional, organism-based
[8] = target: T1, Amine oxidase [flavin-containing] A; test: Irreversible inhibition of recombinant human MAOA expressed in Pichia pastoris at 100 uM measured immediately by UV-vis spectrophotometric analysis relative to control
[9] = Apparent permeability across absorptive direction in Sprague-Dawley rat ileum at 50 uM measured after 20 mins LC-MS/MS analysis; type: ADME, tissue-based
[10] = system: Mus musculus; test: Antidepressant-like activity in Swiss mouse assessed as reduction in immobility time at 3 to 10 mg/kg, ip administered as single dose for 30 mins prior to testing measured for last 4 mins of 6 mins test by tail suspension test; type: functional, organism-based
[11] = Photoisomerization of the compound in D2O incubated for 7 days under sunlight by NMR analysis
[12] = Solubility of the compound in pH 7.4 sodium phosphate buffer at >100 uM; type: physicochemical
[13] = system: Mus musculus; test: Ex vivo inhibition of MAOB in ip dosed Swiss mouse brain homogenates measured after 30 mins using benzylamine as substrate by amplex red reagent-based horseradish peroxidase-coupled fluorescence assay; type: functional
[14] = system: Mus musculus; test: Reversal of haloperidol-induced catalepsy in Swiss mouse at 0.3 mg/kg, ip pretreated for 15 mins followed by haloperidol challenge and measured up to 90 mins; type: functional, organism-based
[15] = system: Mus musculus; test: Antianxiety activity in Swiss mouse assessed as number of total arm entries at 10 mg/kg, ip measured after 30 mins and monitored for 5 mins by elevated plus maze test; type: functional
In short: (§2)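 Adult male Swiss mice (25–30 g), given hydrochloride salts in 0.9% saline ip 30 min before the elevated plus maze; control mice received saline, with diazepam 1 mg/kg ip as reference. Scored arm entries, open-arm parameters and time in centre. Mice were used once, randomly assigned, and scored by blinded observers between 10:00 and 14:00 h.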

[16] = system: Mus musculus; test: Antianxiety activity in Swiss mouse assessed as proportion of time spent in centre at 10 mg/kg, ip measured after 30 mins and monitored for 5 mins by elevated plus maze test relative to control; type: functional
In short: as §2

[17] = system: Mus musculus; test: Effect on spontaneous locomotor activity in Swiss mouse assessed as change in number of light beam crossings at 10 mg/kg, ip measured after 30 mins and monitored for 5 mins; type: ADME, organism-based; conditions: in vivo
[18] = system: SH-SY5Y; test: Neuroprotective activity against 6-OHDA-induced toxicity in human SH-SY5Y cells assessed as reduction in propidium iodide positive cells at 5 uM pretreated for 30 mins followed by 6-OHDA challenge and measured after 24 hrs by propidium iodide staining-based flow cytometric analysis relative to 6-OHDA; type: functional
In short: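 SH-SY5Y cells were grown in Advanced DMEM with 10% FBS at 37 °C, 5% CO2 to 80% confluence, then switched to serum-depleted medium. Compound (5 μM, from a 20 mM DMSO stock) was added 30 min before 6-OHDA (100 μM). After 24 h, PI staining was read by flow cytometry. Runs were n ≥ 2, each in duplicate, with one-way ANOVA and Bonferroni.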

C#CCN1CCC(/C=C/c2ccc(C(F)(F)F)cc2)CC1 [listing 1 of 2 here]
activity at 100 µM [1]: 64.9%

C#CCN1CCC(CCc2ccc(C)cc2)CC1
activity at 100 µM [1]: 68.1%

C#CCN1CCC(/C=C/c2ccc(Br)cc2)CC1
activity at 100 µM [1]: 54.5%

C#CCN1CCCC(CCc2ccc(F)cc2)C1 (racemic)
activity at 100 µM [1]: 93.1%

C#CCN1CCC(CCc2ccc(OC)cc2)CC1
activity at 100 µM [1]: 62.2%

C#CCN1CCC(CCc2cccc(C(F)(F)F)c2)CC1
activity at 100 µM [1]: 71.6%

C#CCN1CCC(/C=C\c2ccc(C)cc2)CC1
activity at 100 µM [1]: 62.2%

C#CCN1CCC(CCc2ccc(O)cc2)CC1
activity at 100 µM [1]: 67.7%

C#CCN1CCC(/C=C/c2ccc(F)cc2)CC1.Cl
Activity [2]: Non-Toxic | viability at 24 h, 50 µM [3]: > 80% | Activity [4]: 76%

C#CCN1CCC(CCc2ccc(Cl)cc2)CC1
activity at 100 µM [1]: 67.7%

C#CCN1CCC(/C=C/c2ccc(OC)cc2)CC1
activity at 100 µM [1]: 56.1%

C#CCN1CCC(/C=C/c2ccc(S(C)(=O)=O)cc2)CC1
activity at 100 µM [1]: 68.7%

C#CCN1CCC(CCc2cc(F)c(F)cc2F)CC1
activity at 100 µM [1]: 65.6%

C#CCN1CCC(/C=C\c2ccc(C(F)(F)F)cc2)CC1
activity at 100 µM [1]: 80.1%

C#CCN1CCC(CCc2ccc(F)cc2)CC1
activity at 100 µM [1]: 76.9%

CN1C(=O)CN=C(c2ccccc2)c2cc(Cl)ccc21 [DIAZEPAM]
fold change (FC) [5]: 2.1 | fold change (FC) [6]: 2.4

CN(C)CCCN1c2ccccc2CCc2ccccc21
Activity [7]: Active

C#CCN1CCC(/C=C/c2ccc(C)cc2)CC1
activity at 100 µM [1]: 57.3%

C#CCN(C)CCCOc1ccc(Cl)cc1Cl [CLORGILINE]
inhibition at 100 µM [8]: 100%

COCCc1ccc(OCC(O)CNC(C)C)cc1 (stereo unspecified) [METOPROLOL]
Papp A→B at 20 min, 50 µM [9]: 14 ×10⁻⁶ cm/s

C#CCN1CCC(/C=C\c2ccccc2)CC1.Cl
Activity [2]: Non-Toxic | viability at 24 h, 50 µM [3]: > 80% | Activity [10]: inactive

C#CCN1CCC(/C=C/c2ccc(C(N)=O)cc2)CC1
activity at 100 µM [1]: 64.8%

C#CCN1CCC(/C=C/c2ccc(C(F)(F)F)cc2)CC1 [listing 2 of 2 here]
Drug metabolism [11]: Metabolite not detected

C#CCN1CCCC(CCc2cc(F)c(F)cc2F)C1 (racemic)
activity at 100 µM [1]: 86%

C#CCN1CCC(CCc2ccc(C#N)cc2)CC1.Cl
Activity [2]: Non-Toxic | viability at 24 h, 50 µM [3]: > 80% | Activity [4]: 82%

C#CCN1CCC(/C=C\c2ccc(S(C)(=O)=O)cc2)CC1
activity at 100 µM [1]: 70.6%

C#CCN1CCC(/C=C/c2ccc(C(C)C)cc2)CC1
solubility [12]: Insoluble

C#CCN1CCC(/C=C\c2ccc(C(N)=O)cc2)CC1
activity at 100 µM [1]: 89.5%

C#CCN1CCC(CCc2ccc(C(F)(F)F)cc2)CC1 [listing 1 of 2 here]
activity at 100 µM [1]: 62.3%

C#CCN1CCC(/C=C\c2ccc(Cl)cc2)CC1
solubility [12]: Insoluble

C#CCN1CCC(CCc2ccc(C(N)=O)cc2)CC1
activity at 100 µM [1]: 75.1%

C#CCN1CCC(CCc2ccccc2)CC1
solubility [12]: Insoluble

C#CCN1CCCC(/C=C/c2cc(F)c(F)cc2F)C1 (racemic)
activity at 100 µM [1]: 102%

C#CCN1CCC(CCc2ccc(C(C)C)cc2)CC1
solubility [12]: Insoluble

C#CCN1CCC(CCc2ccc(C(F)(F)F)cc2)CC1 [listing 2 of 2 here]
Drug metabolism [11]: Metabolite not detected | inhibition [13]: Dose-dependent effect | Activity [14]: inactive

C#CCN1CCC(/C=C\c2ccc(F)cc2)CC1.Cl
Activity [2]: Non-Toxic | viability at 24 h, 50 µM [3]: > 80% | Activity [10]: Active | Activity [15]: 9.7 | Activity [16]: 13.4% | Activity [17]: Toxic

C#CCN1CCC(CCc2ccc(C(C)C)cc2)CC1.Cl
Activity [2]: Non-Toxic | viability at 24 h, 50 µM [3]: > 80% | Activity [4]: 82% | fold change (FC) [18]: 0.68

C#CCN1CCC(/C=C/c2ccc(C#N)cc2)CC1
solubility [12]: Insoluble

C#CCN1CCCC(/C=C/c2ccc(F)cc2)C1 (racemic)
activity at 100 µM [1]: 91%
